Reference: ChEMBL document CHEMBL1132614, “Novel inhibitors of carboxypeptidase G2 (CPG2): potential use in antibody-directed enzyme prodrug therapy” (J Med Chem, 1999)
One block for each compound: values may come before it.

Tests used:
[1] = system: LS174T; assay: The compound was evaluated for the cytotoxicity towards LS174T cells.; type: functional, cell-based; details: Homo sapiens
How it was run: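 LS174T human colon adenocarcinoma cells (CEA-expressing) exposed to graded inhibitor, 0.01–500 μM in medium, for 1 h at 37 °C. Cells were washed once, grown a further 6 days, and survival was read by SRB assay to give IC50.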

[2] = system: LS174T; assay: Cytotoxicity in conjugate with 2-(4-Methoxy-phenylsulphanylcarbonylamino)-pentanedioic acid at a concentration of 50 micuM against LS174T cells.; type: functional, cell-based; details: Homo sapiens
[3] = system: LS174T; assay: The compound was evaluated for the cytotoxicity with the compound alone against LS174T cells.; type: functional, cell-based; details: Homo sapiens
How it was run: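 LS174T cells were exposed to graded compound alone (0.01–500 μM in medium) for 1 h at 37 °C, with no conjugate. Cells were washed once with medium and cultured a further 6 days. Survival was measured by sulforhodamine B (SRB) assay.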

[4] = system: LS174T; assay: Cytotoxicity in conjugate with F(ab')2-A5B7-CPG2 and 2-(4-Methoxy-phenylsulphanylcarbonylamino)-pentanedioic acid at a concentration of 50 uM against LS174T cells.; type: functional, cell-based; details: Homo sapiens
How it was run: (§1)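 LS174T human colon adenocarcinoma cells (CEA-expressing) were exposed to F(ab')2-A5B7-CPG2 conjugate (3.32 μg/mL, 0.505 U/mL) for 1 h at 37 °C and washed twice to remove unbound conjugate. They were then exposed for 1 h at 37 °C to graded prodrug plus the stated fixed CPG2 inhibitor level (25 or 50 μM). After a wash, cells grew 6 days; survival was measured by SRB assay.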

[5] = system: LS174T; assay: Cytotoxicity in conjugate with F(ab')2-A5B7-CPG2 and 2-(4-Methoxy-phenylsulphanylcarbonylamino)-pentanedioic acid at a concentration of 25 uM against LS174T cells.; type: functional, cell-based; details: Homo sapiens; how it was run: as §1
[6] = system: LS174T; assay: The compound was evaluated for the cytotoxicity in conjugate with F(ab')2-A5B7-CPG2 against LS174T cells.; type: functional, cell-based; details: Homo sapiens
How it was run: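 They then received graded prodrug (0.01–500 μM in medium) for 1 h at 37 °C to generate the phenol mustard in situ. After a wash and a further 6 days, survival was measured by SRB assay.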

[7] = The compound was evaluated for the apparent Vmax through Lineweaver-Burke Plots of MTX turnover by CPG2 at a concentration of 1 (uM).; type: ADME
How it was run: (§2)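 CPG2 (10 μL of 28.66 μg/mL stock) in a 1-mL cuvette; reaction started with 990 μL methotrexate (3.077–70 μM) alone or with inhibitor at fixed 0.5 or 1.0 μM (final). Buffer was 0.1 M Tris-HCl pH 7.3, 0.1 mM ZnCl2, 37 °C. A320 decrease over 0–60 s gave initial velocities; apparent Vmax came from Lineweaver–Burk plots.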

[8] = The compound was evaluated for the apparent Vmax through Lineweaver-Burke Plots of MTX turnover by CPG2 at a concentration of 0 (uM).; type: ADME; how it was run: as §2
[9] = The compound was evaluated for the apparent Vmax through Lineweaver-Burke Plot of MTX turnover by CPG2 at a concentration of 0.5 (uM).; type: ADME; how it was run: as §2

Structure (SMILES): Cc1ccc(SC(=O)NC(CCC(=O)O)C(=O)O)cc1 (stereo not given)
IC50 [1]: > 500 µM

Structure (SMILES): O=C(O)CCC(NC(=O)Oc1ccc(N(CCCl)CCCl)cc1)C(=O)O (stereo not given)
IC50 [2]: 24 µM
IC50 [3]: 23.2 µM
IC50 [4]: 16.2 µM
IC50 [5]: 3.3 µM
IC50 [6]: 0.8 µM

Structure (SMILES): COc1cccc(SC(=O)NC(CCC(=O)O)C(=O)O)c1 (stereo not given)
IC50 [1]: > 500 µM

Structure (SMILES): Cc1cccc(SC(=O)NC(CCC(=O)O)C(=O)O)c1 (stereo not given)
IC50 [1]: > 500 µM

Structure (SMILES): Nc1ccc(SC(=O)NC(CCC(=O)O)C(=O)O)cc1 (stereo not given)
IC50 [1]: 416 µM

Structure (SMILES): COc1ccc(SC(=O)N[C@@H](CCC(=O)O)C(=O)O)cc1
IC50 [1]: > 500 µM

Vmax [7]: 42.3 µM/min
Vmax [8]: 80 µM/min
Vmax [9]: 47.7 µM/min
Structure (SMILES): COc1ccc(SC(=O)N[C@H](CCC(=O)O)C(=O)O)cc1
IC50 [1]: > 500 µM

Structure (SMILES): Nc1cccc(SC(=O)NC(CCC(=O)O)C(=O)O)c1 (stereo not given)
IC50 [1]: > 500 µM
